Experimental data as given in paper PMC6126370 (Investigational new drugs, 2017).

Legend:
[1] = Clinical pharmacokinetics of PU-H71 in plasma and urine; format: in vivo, human; details: for Urinary excretion: 1-h i.v. infusion
In short: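 Patients with refractory solid tumors received the test compound (10–470 mg/m2) as a 1-h i.v. infusion. Heparinised blood was drawn on cycle 1 day 1 pre-infusion, 30 min after start, 5 min before end, and 1.5–24 h after start. Plasma was stored at −70 °C. Urine was collected every void on day 1. Plasma was acetonitrile-precipitated with deuterated internal standard and run on HPLC/MS against a control-plasma standard curve. Cmax/Tmax were taken by inspection and AUC by trapezoidal rule.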

[2] = system: refractory solid tumors; assay: Clinical response by RECIST 1.1; format: in vivo, human
In short: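 Adults (≥18 y) with solid tumors refractory to or lacking standard therapy received the test compound i.v. over 1 h on days 1 and 8 of 21-day cycles. Doses were 10–470 mg/m2/day, escalated by modified accelerated titration and then 3+3. Response was assessed by RECIST criteria in evaluable patients.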

[3] = system: patients with advanced solid tumors; details: human, in vivo
[4] = system: human liver microsomal fractions; assay: In vitro metabolism in liver microsomes or S9 fractions; format: in vitro ADME
In short: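 Test compound at 1 and 10 μM was incubated with human liver microsomes or S9 fraction (0.5 mg protein/mL) with 1 mM NADPH and 3.3 mM […] in 100 mM phosphate, pH 7.4, at 37 °C with shaking. For O-methylation, 0.1 mM S-adenosyl methionine was added. Aliquots were processed like plasma and analysed by LC/MS.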

[5] = system: mouse xenografts of triple negative breast cancer, lymphoma, myeloma, pancreatic, and hepatocellular carcinoma; details: preclinical mouse xenografts; cited from earlier work
[6] = system: Bcl-6-dependent diffuse large B-cell lymphoma (DLBCL), hepatocellular carcinoma (HCC), and breast cancer cell lines; details: preclinical studies, through induction of apoptosis; cited from earlier work
[7] = PU-H71 metabolites in patient plasma; format: in vivo, human; details: aliquot of patient plasma, Fig. 5a
[8] = 14 patients evaluable of 17 enrolled

CC(C)NCCCn1c(Sc2cc3c(cc2I)OCO3)nc2c(N)ncnc21 [PU-H71, 6-amino-8-[(6-iodo-1,3-benzodioxol-5-yl)thio]-N-(1-methylethyl)-9H–purine-9-propanamine]
dependency of T1/2 to dose level ([1]; 10 to 470 mg/m^2): no dependency to dose level | fraction of total AUC (± SD) during the infusion ([1]; all dose levels): 19.6% ± 11.3% | Urinary excretion ([1]; dose level 1 (10 mg/m^2), day 1, 1 patient): 5.5% | Urinary excretion ([1]; dose level 4 (60 mg/m^2), day 1, 1 patient): 8.8% | Urinary excretion ([1]; dose level 5 (80 mg/m^2), day 1, mean ± SD of 2 patients): 6.7 ± 1.3% | Urinary excretion ([1]; dose level 6 (110 mg/m^2), day 1, mean ± SD of 3 patients): 6.7 ±4.6% | Urinary excretion ([1]; dose level 7 (150 mg/m^2), day 1, 1 patient): 8.1% | Urinary excretion ([1]; dose level 8 (200 mg/m^2), day 1, mean ± SD of 2 patients): 6.0 ± 4.2% | Urinary excretion ([1]; dose level 9 (266 mg/m^2), day 1, 1 patient): 5.4% | Urinary excretion ([1]; dose level 10 (354 mg/m^2), day 1, mean ± SD of 3 patients): 8.6 ± 4.6% | Urinary excretion ([1]; dose level 11 (470 mg/m^2), day 1, 1 patient): 5.7% | Tmax ([1]; human, plasma, intravenous): ≤ 1 h | half-life ([1]; human, plasma, intravenous): 2.7 to 19.8 h | half-life ([1]; human, plasma, iv): 8.4 ± 3.6 h | AUC(0-inf) ([1]; human, plasma, iv, 10 mg/m^2): 0.517 µM·h | AUC(0-t) ([1]; human, plasma, iv, 10 mg/m^2): 0.45 µM·h | Cmax ([1]; human, plasma, iv, 10 mg/m^2): 0.2 µM | clearance ([1]; human, plasma, iv, 10 mg/m^2): 17.2 mL/min/kg | half-life ([1]; human, plasma, iv, 10 mg/m^2): 2.7 h | AUC(0-inf) ([1]; human, plasma, iv, 20 mg/m^2): 1.67 µM·h | AUC(0-t) ([1]; human, plasma, iv, 20 mg/m^2): 1.23 µM·h | Cmax ([1]; human, plasma, iv, 20 mg/m^2): 0.3 µM | clearance ([1]; human, plasma, iv, 20 mg/m^2): 10.5 mL/min/kg | half-life ([1]; human, plasma, iv, 20 mg/m^2): 10.5 h | half-life ([1]; human, plasma, iv, 40 mg/m^2): 9.2 h | AUC(0-inf) ([1]; human, plasma, iv, 60 mg/m^2): 5.02 µM·h | AUC(0-t) ([1]; human, plasma, iv, 60 mg/m^2): 4.55 µM·h | Cmax ([1]; human, plasma, iv, 60 mg/m^2): 1.3 µM | clearance ([1]; human, plasma, iv, 60 mg/m^2): 10.5 mL/min/kg | half-life ([1]; human, plasma, iv, 60 mg/m^2): 6.1 h | AUC(0-inf) ([1]; human, plasma, iv, 80 mg/m^2): 16.8 µM·h | AUC(0-t) ([1]; human, plasma, iv, 80 mg/m^2): 15 µM·h | Cmax ([1]; human, plasma, iv, 80 mg/m^2): 5.7 ± 0.1 µM | clearance ([1]; human, plasma, iv, 80 mg/m^2): 4.17 mL/min/kg | half-life ([1]; human, plasma, iv, 80 mg/m^2): 6.7 ± 0.1 h | AUC(0-inf) ([1]; human, plasma, iv, 110 mg/m^2): 22.9 µM·h | AUC(0-t) ([1]; human, plasma, iv, 110 mg/m^2): 19.8 µM·h | Cmax ([1]; human, plasma, iv, 110 mg/m^2): 7.3 ± 2.4 µM | clearance ([1]; human, plasma, iv, 110 mg/m^2): 4.67 mL/min/kg | half-life ([1]; human, plasma, iv, 110 mg/m^2): 7.6 ± 0.2 h | AUC(0-inf) ([1]; human, plasma, iv, 150 mg/m^2): 29.5 µM·h | AUC(0-t) ([1]; human, plasma, iv, 150 mg/m^2): 25.6 µM·h | Cmax ([1]; human, plasma, iv, 150 mg/m^2): 8.7 µM | clearance ([1]; human, plasma, iv, 150 mg/m^2): 4.5 mL/min/kg | half-life ([1]; human, plasma, iv, 150 mg/m^2): 7.2 h | AUC(0-inf) ([1]; human, plasma, iv, 200 mg/m^2): 41.3 µM·h | AUC(0-t) ([1]; human, plasma, iv, 200 mg/m^2): 34.8 µM·h | Cmax ([1]; human, plasma, iv, 200 mg/m^2): 8 ± 4.5 µM | clearance ([1]; human, plasma, iv, 200 mg/m^2): 4.33 mL/min/kg | half-life ([1]; human, plasma, iv, 200 mg/m^2): 7.1 ± 0.5 h | AUC(0-inf) ([1]; human, plasma, iv, 266 mg/m^2): 90.8 µM·h | AUC(0-t) ([1]; human, plasma, iv, 266 mg/m^2): 59.9 µM·h | Cmax ([1]; human, plasma, iv, 266 mg/m^2): 7.8 µM | clearance ([1]; human, plasma, iv, 266 mg/m^2): 2.5 mL/min/kg | half-life ([1]; human, plasma, iv, 266 mg/m^2): 10.2 h | AUC(0-inf) ([1]; human, plasma, iv, 354 mg/m^2): 180 µM·h | AUC(0-t) ([1]; human, plasma, iv, 354 mg/m^2): 114 µM·h | Cmax ([1]; human, plasma, iv, 354 mg/m^2): 17.3 ± 8.5 µM | clearance ([1]; human, plasma, iv, 354 mg/m^2): 2.17 mL/min/kg | half-life ([1]; human, plasma, iv, 354 mg/m^2): 11.5 ± 7.3 h | AUC(0-inf) ([1]; human, plasma, iv, 470 mg/m^2): 203 µM·h | AUC(0-t) ([1]; human, plasma, iv, 470 mg/m^2): 143 µM·h | Cmax ([1]; human, plasma, iv, 470 mg/m^2): 33.7 µM | clearance ([1]; human, plasma, iv, 470 mg/m^2): 2 mL/min/kg | half-life ([1]; human, plasma, iv, 470 mg/m^2): 10.8 h | given dose (± SD) recovered as free drug in urine ([1]; total urine collected in 24 h, average for all dose levels): 6.7 ± 3.0% | progressive disease within the first 2 cycles ([2]; 14 evaluable patients): Eight of the evaluable patients progressed early | patients with best response of stable disease [2, 8]: 35% | patients with best response of stable disease for >2 cycles (number) [2, 8]: 6 | dose level of first grade ≥ 2 toxicity [3]: DL 6 | phase 1 reactions ([4]; NADPH, 37 °C): S-oxidation, N-dealkylation, de-iodination, and O-demethylation | most active phase 1 reaction ([4]; forms catechol 501): O-demethylation | growth inhibitory effects in xenografts [5]: potent and lasting growth inhibitory effects | cytotoxicity [6]: high cytotoxicity

NCCCn1c(Sc2cc3c(cc2I)OCO3)nc2c(N)ncnc21 [compound 471, de-isopropyl PU-H71]
peak in representative ion mass tracing [7]: observed
